The labels stand for the following.
B1: tRNA (parent)
chain: GUUCCGUUGGCGUAAUGGUAACGCGUCUCCCUCCUAAGGAGAAGACUGCGGGUUCGAGUCCCGUACGGAACG

Fewer inactive variants are shown than the library holds.

The variants in this series derive from B1. Description: yeast fitness relative to wild type (ratio to wild type); higher = fitter; tRNA-Arg(CCU), competitive growth, 37 C, YPD. A digest of the protocol: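 Variants of the tRNA-Arg(CCU) gene were chemically synthesised with a 3% per-site mutation rate across 69 sites and placed at the native genomic locus in Saccharomyces cerevisiae. Six parallel replicates of the pooled strains were competed in YPD at 37°C for 24 hours, and gene amplicons from the start and end populations were read by 100-nucleotide paired-end sequencing. Darwinian fitness relative to wild type was derived from changes in genotype frequencies. Genotypes required ≥ 100 starting reads, and estimates < 0.5 were set to 0.5.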
U3G U8A C31A C55U: the yeast fitness was at most 0.5. For U3G C11G G44A G48A the value was at most 0.5; for U3G C27G U35C, at most 0.5; for U3G C30U G48C, 0.593. For U3G C5U U32C G41C the value was at most 0.5. For U3G C49U G58A the value was 0.901. Consider U3G C27G C49G A70G, for which the yeast fitness is at most 0.5. As for U3G C22U C27U G56A, the figure is at most 0.5.

For the variant U3G U13A, the yeast fitness worked out at 1.1.

As to U3G C5U U26A G38A C55A C66U, the yeast fitness was determined as 0.568. For the variant U3G C5U C31A A65U, the yeast fitness was at most 0.5. Turning to U3G C31A A45C, the yeast fitness was at most 0.5. For U3G G17C C61A the value was 0.61; for U3G C11A G52A C66G G68C, at most 0.5; for U3G U7C A40U, 0.502. For U3G U16C G39C A45C C49G the value was at most 0.5; for U3G G50A C62U, 1.04; for U3G G9C C33G G63A, 0.606. For U3G G17C C29U A37G C61U A70C the value was 0.512.

On to U3G G56A, for which the yeast fitness came out at 0.898. For U3G C31A the value was 0.747. As for U3G C31G, the figure is 0.874. Take U3G C27A C61A C62U: the yeast fitness was at most 0.5. Regarding U3G G18A C60G, the yeast fitness is 0.538. On to U3G C24A C30U A57C A69U, for which the yeast fitness is at most 0.5. U3G C24G C49U C55G G58A: the yeast fitness is at most 0.5. For U3G G6C C30U C33G A36C A40U the value was at most 0.5. For U3G C4G G6C C29A A36C G52C the value was at most 0.5; for U3G C24U C31U G50U A69U, 0.56. For U3G C62A, the yeast fitness came to 0.75.

Consider U3G G10C C46U G48A, for which the yeast fitness is at most 0.5. As for U3G C49A G63U G67A, the figure is at most 0.5; as for U3G G17A C24A C34A C46G, at most 0.5.

On to U3G C11A C34G A45C G52C, for which the yeast fitness came out at 0.546. As for U3G C31G U64A C66U G68C, the figure is at most 0.5; as for U3G G52C C62A A65C A70U, at most 0.5. Take U3G C5G G10A C30A C31G U47G C49A C60U G67A: the yeast fitness was at most 0.5. As for U3G C4G C22U C29U A65G, the figure is at most 0.5. For U3G G25A C27G G50C the value was 0.537; for U3G G44C U54A, at most 0.5. U3G G48C G67A: the yeast fitness is 0.683. For U3G G18A G25A C29A the value was at most 0.5; for U3G G68U, 0.808. As to U3G G6A A14G G38C G41C C62G, the yeast fitness is at most 0.5.

For U3G C5U C62A, the yeast fitness was at most 0.5. In the case of U3G U8A G18C C29G A36C, the yeast fitness was at most 0.5. For U3G C5U U32C G41C C49U U59G the value was at most 0.5; for U3G C24G C49U G58A G63A, at most 0.5. For the variant U3G C49U G58A G63A, the yeast fitness was 0.584. On to U3G U16G, for which the yeast fitness was 1.02. Turning to U3G C22A C24U U35G A45U, the yeast fitness was at most 0.5. On to U3G C22A C24U U35G A45U G56A, for which the yeast fitness is at most 0.5. As for U3G U7A G9A U28C A40U, the figure is at most 0.5. For U3G C33U A37C A65C the value was at most 0.5. As for U3G U8C A15U C49A, the figure is 0.597; as for U3G C30G A40G, 0.836; as for U3G C66U A70U, 0.534. Regarding U3G G48A A69U, the yeast fitness was 0.638. As for U3G C5U U26A G68A, the figure is at most 0.5.

U3G G67C: the yeast fitness is 0.825. As for U3G C11U U19C A20U A43U C62G C66A A69C, the figure is at most 0.5.

As to U3G G12A C27A C29G U53A C60A A69C, the yeast fitness is at most 0.5. For U3G U16G U28C A57U the value was at most 0.5; for U3G C46U G68C, 0.607. For U3G C46G G52C the value was at most 0.5; for U3G C4G G6C C29A A36C G52C G56A, at most 0.5. Regarding U3G C30G G56A, the yeast fitness was at most 0.5.

Take U3G C11G U13A C30G C66U A69U: the yeast fitness is at most 0.5. With U3G C5U G6A A65U, the yeast fitness is at most 0.5.

With U3G G23A A36U A43G C61A A70G, the yeast fitness was at most 0.5.

Turning to U3G C29A C46U C61G, the yeast fitness was at most 0.5.

For the variant U3G C30A, the yeast fitness was 0.868. In the case of U3G C30G, the yeast fitness was at most 0.5. For U3G C30A C31G the value was 0.669.

Consider U3G U13G A14C G39C G41A C60G C61U C62G A65U, for which the yeast fitness was 0.543. As for U3G G9C A20G C29A G67U, the figure is at most 0.5; as for U3G U8C A45G, 0.702; as for U3G C29A U35G G51A, at most 0.5. With U3G C4U A15G C24G C55U, the yeast fitness was at most 0.5. For U3G C5U G39A C49U the value was at most 0.5; for U3G C11A C34G A45C, at most 0.5; for U3G C27U U35G A42U, at most 0.5. As for U3G G48U, the figure is 0.937. As for U3G G48A, the figure is 0.856; as for U3G C46A A57U A69U, at most 0.5; as for U3G C31U C34U C46G, at most 0.5. U3G U7G C22U C60G: the yeast fitness was at most 0.5. Turning to U3G C60U, the yeast fitness stood at 0.66. As for U3G C60G, the figure is 0.577. For U3G G50A the value was 0.817; for U3G G41A, 0.748. As for U3G C11U A70G, the figure is 0.576; as for U3G C30G C62U, at most 0.5; as for U3G G25A C61U, 0.733.

For the variant U3G G17C C62U, the yeast fitness was at most 0.5. In the case of U3G C11A U13C C33A A42U C55A, the yeast fitness was at most 0.5. As for U3G C5U U32A C33U, the figure is 0.595.

Regarding U3G U16A A65G, the yeast fitness came to 0.664. For U3G C31U C49U A70C the value was at most 0.5; for U3G G25A, 0.768; for U3G C55A G58A, at most 0.5. As for U3G G17A C30U A57U, the figure is at most 0.5. For the variant U3G U8C C62A, the yeast fitness is at most 0.5. For U3G C5U U32C G41C C49U G67A the value was at most 0.5; for U3G C5A A20G A70U, at most 0.5.

As for U3G G6A A14G C55G A65G, the yeast fitness is at most 0.5.

For U3G C55U C66U, the yeast fitness was at most 0.5.

As for U3G C22A, the yeast fitness was determined as 0.682. As for U3G C24U C31U C61U, the figure is 0.57; as for U3G C4U U35A G58A G67U, at most 0.5; as for U3G C11U C22A, at most 0.5.

As to U3G C24A A40C, the yeast fitness is at most 0.5. For U3G C22G C29A the value was at most 0.5; for U3G G12C A70C, 0.545. As for U3G G12C A42U G67C, the figure is at most 0.5; as for U3G C27U, 0.798.

On to U3G U19G, for which the yeast fitness came out at 0.641.

As to U3G U19C, the yeast fitness amounted to 0.841. With U3G C5G U19C U47A C55A G68A, the yeast fitness was at most 0.5. With U3G U8A C24A A70G, the yeast fitness is at most 0.5. As for U3G C11U A43U A57U C66A, the figure is at most 0.5; as for U3G C49G C60G C62G G63A, at most 0.5. As for U3G G18C G44A, the figure is at most 0.5. Regarding U3G U13A U16A C62U U64A, the yeast fitness was at most 0.5.

As to U3G C27A A65U, the yeast fitness is at most 0.5. For U3G G6A A36U G48C G52C A57U C60G the value was 0.569; for U3G C24U C34U A40G C55G, at most 0.5; for U3G C5G U19C, at most 0.5. For U3G C4A G9A U64A the value was at most 0.5.

Regarding U3G C31U C49U G50A, the yeast fitness is at most 0.5.

For U3G C4G G6C C29A A36C C62U, the yeast fitness was at most 0.5. Regarding U3G U13C A14U C29A C55U, the yeast fitness stood at 0.611. For U3G U16C G39C A45C C49G A69U the value was at most 0.5. For U3G G18A A69U the value was at most 0.5.

On to U3G G17A, for which the yeast fitness is 0.665.

For the variant U3G C4A G12A C29A C30G C62A A69C, the yeast fitness is at most 0.5. As for U3G C49A, the figure is 0.655; as for U3G C49G, 0.809; as for U3G U8A U26G G38C A40C U53C, 0.566. As for U3G U13C C22A, the figure is 0.656; as for U3G C5U G23C C34G C55G A70C, at most 0.5; as for U3G C4G C49G, 0.826. For U3G C11U A45U the value was 0.559.

U3G C46U C49U: the yeast fitness is 0.698. As for U3G U13C A14U C29A, the figure is 0.672. For U3G C22U A57G C60A A65U the value was 0.63; for U3G U8C C33U U54C C66A, at most 0.5.

As to U3G C11U C55G, the yeast fitness is at most 0.5. For U3G G18A C30G G41U C49G the value was at most 0.5; for U3G C22A G25C C33U A69C, 0.507. For U3G G39A A40G the value was at most 0.5; for U3G U13C C33A A42U C55A, 0.585. As for U3G C33A G52A, the figure is 0.651; as for U3G C31G A43C G52A, 0.595; as for U3G C4G G6C C29A A36C G52C U64C, at most 0.5. Regarding U3G G12A, the yeast fitness was determined as 0.682. Regarding U3G C11U A40U, the yeast fitness came to 0.529. As for U3G C30U G48C G68C, the figure is 0.526; as for U3G G10A A21C U28A G68C, at most 0.5. As for U3G U8A G18C G50C, the figure is at most 0.5. For U3G G25A A45U C62A the value was at most 0.5; for U3G U8C G58A, 0.763; for U3G C4U A14U A15U A20C C33G A40U C61G, 0.577. Turning to U3G U13C A14U C29A A69C, the yeast fitness worked out at 0.562. With U3G U13C C22A G25C C33U A69C, the yeast fitness was at most 0.5. As for U3G G18A G41A A45U, the figure is at most 0.5; as for U3G C5A, 0.779.

For the origin of these results see the RNAGym collection of RNA variant scans (doi:10.1126/science.aae0568).
